MrgX1 antag = human MrgX1 receptor antagonism, primary screen; B-score at 10 µM; Q96LB2; MRGX1-HEK293 calcium flux, Fluo-4, BAM8-22 antagonism; hits give low values; 1.3% of 310,000 active; AID 588676;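 active = calcium-response B-score plate-corrected more than 3 library SD below zero, starting fluorescence within 5 deviations, no agonist response on first addition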;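 also: peak minus trough fluorescence over baseline after final BAM8-22 challenge near maximal dose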
Target sequence (Q96LB2 whole entry, looked up): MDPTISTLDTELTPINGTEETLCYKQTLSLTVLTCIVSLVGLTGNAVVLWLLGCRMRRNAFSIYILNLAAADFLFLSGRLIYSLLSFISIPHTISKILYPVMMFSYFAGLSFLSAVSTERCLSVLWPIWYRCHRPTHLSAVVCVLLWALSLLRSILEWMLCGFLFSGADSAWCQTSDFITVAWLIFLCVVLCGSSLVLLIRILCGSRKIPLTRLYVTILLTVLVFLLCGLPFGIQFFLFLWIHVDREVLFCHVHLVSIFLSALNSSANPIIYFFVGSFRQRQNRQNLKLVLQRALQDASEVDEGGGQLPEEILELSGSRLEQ
RGS4 pot = potentiators or activators of RGS4; AID 463111; B-score at 10 µM; 0.92% of 310,000 active; HEK293 M3R/inducible RGS4, carbachol calcium flux Fluo4; hits give low values;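 active = B-score of the integrated calcium signal more than 4 SD below the library mean, with starting fluorescence not abnormally high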;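 also: negative B-score means reduced calcium response which marks RGS4 activation or potentiation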
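Assay system: HEK293 FlpIn-TREx cells, stable M3R, doxycycline-inducible RGS4 / Probe or stimulus: carbachol, ECmax concentration / Times: overnight RGS4 induction, 30 min dye load 37 °C, 20 min compound RT / Signal: kinetic calcium fluorescence imaging with Fluo4-AM dye, 2 µM / Measure: Agonist-evoked peak-minus-minimum fluorescence over baseline, integrated ratio, B score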
MrgX1 ag = human MrgX1 receptor agonism, primary screen | 0.44% of 310,000 active | B-score at 10 µM | MrgX1-HEK293 cells, Fluo-4 calcium fluorescence, agonist mode; hits give high values | Q96LB2;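 active = calcium response B-score plate-corrected fluorescence ratio at least 3 library SD, with starting fluorescence B-score inside 5 SD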
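Test system: HEK293 cells stably expressing human MrgX1 receptor; amount: 15,000 cells per well; doses: compound delivered in addition one of three; times: overnight plating before 1 h dye loading; detection: Fluo-4 NW calcium-flux fluorescence, kinetic read; read-out basis: B-scored fluorescence response ratio; controls: positive and negative controls per plate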
MrgX1 allo act = allosterically activates human MrgX1 receptor signaling; MrgX1-HEK293, Fluo-4 calcium flux, FDSS; hits give high values; B-score at 10 µM; 0.63% of 310,000 active; Q96LB2;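 active = plate-corrected calcium response at least 3 library SD above typical, normal starting fluorescence, not activating the receptor alone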;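 also: compound read alongside a low EC10 to EC30 dose of BAM8-22 agonist; peak minus trough fluorescence over baseline measured at the second addition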
RGS4 inh = inhibitors of human RGS4. P49798. HEK293 M3R/RGS4 inducible, Fluo-4 calcium flux; hits give high values; triggered by carbachol at its EC20. B-score at 10 µM. 0.45% of 310,000 active;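 active = B-score, a plate-corrected calcium signal, over three deviations above library mean, with baseline fluorescence within five deviations of library mean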;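 also: RGS4 expression induced by doxycycline in cells with stable M3 receptor; B-score is computed from the integrated fluorescence ratio over baseline after carbachol; higher B-score means a larger calcium signal and so more RGS4 inhibition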
The depositor's hits bear a star; i = inactive; . = no result given. In the library only some 3.5% were active in any assay of this set; here they are far more common.

SMILES | MrgX1 antag | RGS4 pot | MrgX1 ag | MrgX1 allo act | RGS4 inh
CCn1c(SCC(=O)Nc2ccc3c(c2)OCCO3)nnc1-c1ccco1 | i | i | i | i | i
COc1ccc(C2C(C#N)=C(N)SC(N)=C2C#N)cc1OC | -4.6* | i | i | i | i
COc1cc2c(cc1OC)-c1cc(Nc3cccc(F)c3)nc(=O)n1CC2 | . | i | . | . | i
CC(C)Oc1ccccc1/C=N/NC(=O)C1CC1 | i | i | i | i | i
CN(C)c1ccc(/C=C(\NC(=O)c2ccccc2)C(=O)NCc2ccncc2)cc1 | i | i | i | i | i
CCOC(=O)c1c(S(=O)(=O)NCC(=O)N2CCN(c3cccc(OC)c3)CC2)c(C)n(C)c1C | i | i | i | i | i
O=C(O)Cn1cc(/C=c2/sc3nc4ccccc4n3c2=O)c2ccccc21 | i | i | 27* | i | i
CC(C)c1ccc(NC(=O)C2CC(=O)Nc3nc4ccccc4n32)cc1 (stereo not given) | i | i | i | i | i
COCCn1c(=NC(=O)CSC(C)=O)sc2cc(F)ccc21 | -9.3* | i | i | i | i
Cc1ccc(/C=C2\SC(=S)N(NS(=O)(=O)c3ccc(C)cc3)C2=O)cc1 | i | -8.2* | i | i | i
Cc1ccc(SCCNC(=O)c2ccc(C)c([N+](=O)[O-])c2)cc1 | i | -7* | i | i | i
O=C(C1CCC1)N1CCc2cc(S(=O)(=O)NC3CCCC3)ccc21 | i | i | i | i | i
Cc1cc(C)c(S(=O)(=O)c2ccc(C(C)(C)C)cc2)c(Cl)n1 | i | i | i | i | i
Cc1cc(C)n(CCOc2ccc(Br)cc2)n1 | i | i | i | i | i
Cc1ccc2[nH]c(=O)c(-c3noc(CC(C)C)n3)cc2c1 | i | i | i | i | i
CC12CC(NC(=O)N1c1cccc(C(=O)NCc3ccc4c(c3)OCO4)c1)c1cc(Cl)ccc1O2 (stereo not given) | -7* | i | i | i | i
CCN(CC)CCN1c2ccccc2Sc2ccc3ccccc3c21 | i | -7.5* | i | i | i
Cc1cc(CNCc2c(C(=O)N3CCCCCCC3)nc3ccc(Cl)cn23)nn1C | i | i | i | i | i
COc1cc(SC)ccc1C(=O)NNC(=O)c1cc(C)oc1C | -4.8* | i | i | i | i
C#CCN1C(=O)S/C(=C/C=C/c2ccc(N(C)C)cc2)C1=O | -5.3* | . | i | i | .
O=C(CSc1ccc(-c2nc3ccccc3[nH]2)cn1)Nc1ccc(S(=O)(=O)N2CCCC2)cc1 | i | -7.1* | i | i | i
BrC(/C=C\c1ccccc1)=N/Nc1nc(N2CCOCC2)nc(N2CCOCC2)n1 | -8* | i | i | i | i
Oc1ccccc1C1CC(c2cccs2)=NC(c2ccc(Cl)cc2)N1 (stereo not given) | i | i | i | 7.4* | i
CCC(C)NC(=O)c1ccc(CN2CCc3ccccc3C2)cc1 (stereo not given) | i | -7.5* | i | i | i
Cc1ccc(CNC(=O)Cc2ccc(-n3cccc3)cc2)cc1 | i | i | i | i | i
SMILES | MrgX1 antag | RGS4 pot | MrgX1 ag | MrgX1 allo act | RGS4 inh
NC(=Nc1ccccc1)NC(=O)c1nc(Cl)c(N)nc1N | i | i | i | i | i
CCOc1ccccc1N(C(C)=O)S(=O)(=O)c1ccc(Cl)cc1 | i | i | i | i | i
CC1=C(C(=O)Nc2ccccc2)C(c2ccco2)C(C#N)=C(SCc2ccccc2)N1 (stereo not given) | i | i | i | i | i
CCOC(=O)NC(=O)CSc1nc(-c2ccc(C)c(C)c2)cn1-c1ccccc1 | i | i | i | i | i
COc1ccc([C@H]2/C=C\CN(C(=O)c3ccccc3)[C@@H](C)C(=O)N2Cc2ccc(F)cc2)cc1 | i | i | i | i | i
COCCC(=O)N1CCCC(CNS(=O)(=O)c2ccc(OC)cc2)C1 (stereo not given) | i | i | i | i | i

Assay outcomes as filed in PubChem BioAssay.
